Results gathered from unrelated publications.
Protocols differ between the studies behind these lines.
Target: Mitogen-activated protein kinase 8 (MAPK8, Homo sapiens, UniProt P45983)

SMILES	effect on	action	technique	concentration	quantity	result
Cn1c2c(c3ccc(Cl)c(Cl)c31)C(C#N)C1(CCCC1)NC2=O (stereo not shown)	thermal stability		DSF	10 µM	ΔTm	0.6 °C
Nc1nc(Nc2ccccc2)sc1C(=O)c1c(F)cccc1F	enzyme activity	inhibitor		10 µM	remaining activity	75%
Cc1ccc(C(=O)Nc2ccc(CN3CCN(C)CC3)c(C(F)(F)F)c2)cc1C#Cc1cnc2cccnn12	enzyme activity	inhibitor		23.5 nM	remaining activity	82%
CC(C)(C)c1nc2c(s1)c1nc(N)ncc1c1ccc(NS(=O)(=O)c3c(F)cccc3F)c(F)c12	enzyme activity	inhibitor	radiometric	1 µM	remaining activity	75%
CCN(CC)CCNC(=O)c1c(C)[nH]c(/C=C2\C(=O)Nc3ccc(F)cc32)c1C	cell-free assay			0.5 µM	remaining signal	91.8%
CN(C)C1CCN(CC#Cc2nn(C3CCCC3)c3nc(NCc4ccccc4)ncc23)C1 (stereo not shown)	enzyme activity	inhibitor	FRET	0.1 µM	inhibition	1%
COc1cc2ncnc(Nc3ccc(Oc4ccccc4)c(C)c3C)c2cc1OC	enzyme activity	inhibitor		1 µM	inhibition	2%
CN(c1ccnc(CNc2nc(Nc3ccc4c(c3)CC(=O)N4)ncc2C(F)(F)F)n1)S(C)(=O)=O	cell-free assay		competition with immobilised ligand	1 µM	remaining binding	65%
N#CC1c2c([nH]c3c(Cl)c(Cl)ccc23)C(=O)NC12CCCCC2 (racemic)	thermal stability		DSF	10 µM	ΔTm	1.8 °C
COc1cc(Cl)c(C(=O)N[C@@H](CN[C@H]2CC[C@@H](N)CC2)Cc2ccc(C#N)cc2)cc1-c1ccc(CN[C@H](C)c2ccc(C)cc2)o1	enzyme activity	inhibitor		1 µM	remaining activity	100%
FC(F)c1nc2ccccc2n1-c1nc(N2CCOCC2)nc(N2CCOCC2)n1	enzyme activity	inhibitor		10 µM	remaining activity	93%
Cc1cnc(NC2CCOCC2)nc1-n1cnc(C(=O)NC(CN)c2cc(F)cc(Cl)c2)c1 (stereo not shown)	enzyme activity	inhibitor	radiometric	1 µM	remaining activity	56%
CNCc1ccc(-c2cc(-c3nc(-c4ccc(S(=O)(=O)C(C)C)cc4)cnc3N)on2)cc1	enzyme activity	inhibitor		2 µM	inhibition	8%
Cc1ccc(C(=O)NCc2ccsc2)cc1C#Cc1cn(C(C)C)c2ncnc(N)c12	enzyme activity	inhibitor		1 µM	activity vs control	103%
CN([C@@H]1CCc2c(CC(=O)O)c3ccccc3n2C1)S(=O)(=O)c1ccc(F)cc1	cell-free assay		competition with immobilised ligand	1 µM	remaining binding	77%
CN1CCC2(CC1)NC(=O)c1c(c3ccc(Cl)c(Cl)c3n1C)C2C#N (racemic)	thermal stability		DSF	10 µM	ΔTm	0 °C
FC(F)(F)Oc1cccc(-c2cnc3ccc(-c4ccncc4)nn23)c1	enzyme activity	inhibitor	radiometric	5 µM	activity vs control	90%

SMILES	effect on	action	technique	concentration	quantity	result
O=C(Nc1ccc(Oc2ccc(F)cc2)cc1)N1CCc2ncccc2[C@H]1c1ccc(F)cc1	cell-free assay		competition with immobilised ligand	1 µM	remaining binding	91%
CC(C)(O)[C@H]1CC[C@H](Nc2ccc3ncc(-c4cccc(C(F)(F)F)c4)n3n2)CC1	enzyme activity	inhibitor		1 µM	remaining activity	107%
COc1cc(Nc2cnc(C#N)c(O[C@H](C)CN(C)C)n2)ncc1-c1cnn(C)c1	enzyme activity	inhibitor	radiometric	10 µM	remaining activity	93%
CCN1CCC2(CC1)NC(=O)c1c(c3ccc(Cl)c(Cl)c3n1C)C2C#N (racemic)	thermal stability		DSF	10 µM	ΔTm	0.6 °C
Oc1cccc(-c2nc(N3CCOCC3)c3oc4ncccc4c3n2)c1	enzyme activity	inhibitor		10 µM	remaining activity	102%
Cc1sc(C(=O)NC2COC2)cc1-n1cc(NC(=O)Nc2c(F)cccc2Cl)cn1	enzyme activity	inhibitor		10 µM	remaining activity	76.3%
CC1=C(C#N)[C@@H](c2ccc3[nH]nc(C)c3c2)C(C#N)=C(c2ccc(Cl)cc2)N1	cell-free assay		competition with immobilised ligand	1 µM	remaining binding	65.2%
COc1cc(-c2cc(-c3ccc(N4CCNCC4)cc3)cnc2C)cc(OC)c1OC	enzyme activity	inhibitor		0.1 µM	inhibition	0%
CO[C@@H](C)c1c(Nc2ccc([C@@H](N(C)C(=O)C3CCS(=O)(=O)CC3)C(F)(F)F)cc2)cnc2cc(Cl)nn12	cell-free assay		competition with immobilised ligand	1 µM	remaining binding	69%
N#CCCc1ccc2c(c1)-c1[nH]c3ccc([N+](=O)[O-])cc3c1CC(=O)N2	cell-free assay			0.5 µM	remaining signal	93.1%
CC(C)(O)c1cncc(-c2nc3ccc(F)cc3n2C2CC2)c1	cell-free assay		competition with immobilised ligand	1 µM	remaining binding	100%
CC(C)(C)C(=O)c1sc(NC2CCCCC2)nc1N	enzyme activity	inhibitor		10 µM	remaining activity	98%
CCCOc1ccc([C@@H]2[C@@H](C(=O)O)[C@H](c3ccc4c(c3)OCO4)CN2CC(=O)Nc2c(CC)cccc2CC)cc1	cell-free assay		competition with immobilised ligand	1 µM	remaining binding	87%
CSc1nc(C)c(-c2ccnc(Nc3ccc(N4CCOCC4)cc3)c2)[nH]1	enzyme activity	inhibitor		10 µM	inhibition	88.6%
Cn1c2c(c3ccc(Cl)c(Cl)c31)C(C#N)C1(CCNCC1)NC2=O (racemic)	thermal stability		DSF	10 µM	ΔTm	0.2 °C
NS(=O)(=O)c1cc(NC(=O)C2(c3ccccc3Cl)CC2)ccc1Oc1cccc(Cl)c1	cell-free assay		competition with immobilised ligand	1 µM	remaining binding	100%
O=C1Nc2ccc(Cl)cc2C1=Cc1cc(Cl)c(O)c(Cl)c1	cell-free assay			0.5 µM	remaining signal	82.8%
